Screening results (PubChem)
TAAR1 agonist = human TAAR1 agonism; actives 0.99% (n = 360,000); AID 624467; CHO RD-HGA16 TAAR1, Fluo-8 calcium fluorescence; vehicle wells 0%, saturating PEA agonist 100%; activation, % at 3 µM;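 active means activation above the mean activation of all test compounds in the run plus 3 SD, cut at about 38% in these data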
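Test system: RD-HGA16 (CHO) cells co-expressing Gα16 and hTAAR1 | Doses: Single dose, 3 µM | Schedule: 17-24 h seeding, 75 min 37 °C dye, 30 min RT | Evaluation: % activation from peak over basal fluorescence ratio, DMSO-to-PEA scaled | Technique: Kinetic Fluo-8 calcium fluorescence | Benchmarks: Low control DMSO, high control PEA (EC100)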
TAAR1 antag = antagonists of human TAAR1; Q96RJ0; CHO RD-HGA16 TAAR1, Fluo-8 calcium fluorescence, antagonist; inhibition, % at 3 µM; actives 1.5% (n = 360,000);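 active means inhibition above a per-plate cutoff, the mean inhibition of test compounds on that plate plus 3 SD, cut at about 49% in these data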;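 further: 0% = DMSO plus EC80 beta-PEA response and 100% = DMSO alone without agonist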
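Test system: hTAAR1-expressing CHO RD-HGA16 cells, Gα16-coupled; Probe or stimulus: EC80 β-phenethylamine stimulus; Compound dosing: single nominal final test compound concentration of 3 µM; Timing: 140 s kinetic read after compound, 140 s after agonist; Signal: Fluo-8 calcium-sensitive fluorescence; Measure: % inhibition of agonist calcium response; Controls: DMSO and EC80 PEA controls.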
MC4R barr agon = human MC4R agonism via beta-arrestin. P32245. U2OS MC4R beta-arrestin complementation, luminescence; percent of melanotan II response, DMSO zero. activation, % at 8.9 µM. actives 0.98% (n = 360,000);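 active means activation above a per-plate cutoff, the mean activation of sample wells on that plate plus 3 SD, cut at about 8% in these data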
B2AR ag = activates human beta-2 adrenergic receptor causing internalization | P07550 | response, % (concentration not given with the values) | actives 0.43% (n = 340,000) | AID 504454 | Am2.2-beta2AR cells, FAP receptor internalization, flow cytometry;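 active means response above a set limit, near 3 SD of response in nonfluorescent compounds, cut at about 42% in these data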
MC4R antag cAMP = blocks human MC4R cAMP signaling. P32245. MC4R-expressing cells, MTII-stimulated cAMP, LANCE TR-FRET. inhibition, % at 6.5 µM. actives 0.48% (n = 360,000). AID 540295;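 active means inhibition above its plate's cutoff, the mean of tested wells on that plate plus 3 SD, cut at about 29% in these data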;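 further: 0% = Melanotan II alone and 100% = Melanotan II plus saturating MCL0020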
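material = U2OS cells stably expressing human melanocortin 4 receptor (MC4R) | also added = Melanotan II challenge | dosing = single nominal compound dose of 6.5 µM | detection = TR-FRET with Eu-cAMP and labeled anti-cAMP, 671 nm | replication = singlicate | timing = compound 30 min, challenge 1 h, detection 1 h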
HTR2A ag = activates the mouse 5-HT2A serotonin receptor | CHO-K1 mHTR2A beta-arrestin complementation, luminescence; percent of 30 µM serotonin response | activation, % at 7.6 µM | actives 0.66% (n = 360,000) | AID 624169;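 active means activation above a run cutoff, the mean activation of all tested compounds plus 3 SD, cut at about 14% in these data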;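 further: 0% = plate median of compound wells and 100% = 30 µM serotonin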
Target sequence (P35363 whole entry, looked up): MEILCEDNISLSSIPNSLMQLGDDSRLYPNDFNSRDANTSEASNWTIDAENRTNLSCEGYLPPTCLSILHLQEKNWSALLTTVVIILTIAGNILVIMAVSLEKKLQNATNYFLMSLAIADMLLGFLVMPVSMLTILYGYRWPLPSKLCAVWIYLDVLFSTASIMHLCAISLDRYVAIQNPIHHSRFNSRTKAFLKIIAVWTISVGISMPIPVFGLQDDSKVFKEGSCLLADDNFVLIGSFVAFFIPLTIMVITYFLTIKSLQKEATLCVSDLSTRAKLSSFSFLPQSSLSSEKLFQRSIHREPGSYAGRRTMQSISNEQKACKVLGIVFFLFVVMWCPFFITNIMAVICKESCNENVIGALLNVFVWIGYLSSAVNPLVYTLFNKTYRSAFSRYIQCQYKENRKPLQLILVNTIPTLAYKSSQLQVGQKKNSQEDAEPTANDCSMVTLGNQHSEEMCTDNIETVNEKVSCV
Active calls of the source: *; nt = no result given. Sampled rows, rich in hits. Any-hit rate of the full collection: about 4.3%.

SMILES | TAAR1 agonist | TAAR1 antag | MC4R barr agon | B2AR ag | MC4R antag cAMP | HTR2A ag
O=[N+]([O-])c1ccc(C2=NN(c3ccccc3)C(c3ccco3)C2)cc1 (configuration not stated) | 88.8* | 61.3* | 0.7 | -374.9 | 11.3 | -1.5
C#CCOCCOCCOCCNc1nc(N2CCN(C(=O)CCCCCCCCCCNC(=O)[C@H](CCCCN)n3cc(CCO)nn3)CC2)nc(N2CCN(C(=O)CCCCCCCCCCNC(=O)[C@H](CCCN=C(N)N)n3cc(C[C@@H](C)CC)nn3)CC2)n1 | nt | nt | -2.4 | 19.5 | 78.2* | -10.2
Oc1ccc(Oc2ccc(Oc3ccc(O)cc3)cc2)cc1 | 8.3 | 51.3* | 0.6 | -1.0 | 15.6 | -0.9
CCCCOc1ccc(C(=O)N/N=C/c2ccc(OCCN3CCCCC3)c(OC)c2)cc1 | -0.7 | -6.0 | -0.7 | 43.3* | -4.6 | -6.2
CCO[C@H]1OC(C(=O)NCc2ccccc2)=C[C@@H](c2ccc3c(c2)OCO3)[C@@H]1CCCO | 50.4* | 17.5 | 0.2 | 0.9 | 6.5 | 12.3
CN(CC(=O)Nc1ccc(F)cc1)C(=O)CN1C(=O)c2ccccc2C1=O | -0.9 | 9.8 | -0.8 | -1.9 | -2.5 | -6.3
COc1cc(/C=N/Nc2nc3ccccc3s2)ccc1OC(=O)c1ccccc1F | 1.4 | 47.4 | 0.9 | -4.4 | -5.7 | 0.6
CCOC(=O)c1cnc2ccc(OCC)cc2c1N1CCN(c2ccccc2OC)CC1 | nt | nt | 0.7 | 11.2 | 32.1* | 2.6
Cc1ccc(S(=O)(=O)N2C[C@H]3C(=O)C[C@@H](c4ccc(Cl)cc4)N(S(=O)(=O)c4ccc(C)cc4)[C@H]3C[C@H]2c2cccc3ccccc23)cc1 | 0.9 | -14.5 | nt | nt | nt | 0.2
COc1cccc(CNC(=O)c2cc(S(=O)(=O)N3CCOCC3)cn2C)c1 | 0.6 | -5.1 | 1.3 | 12.8 | -1.9 | 1.0
Cc1ccccc1NC(=O)C1C2/C=C\CCCCC21 (configuration not stated) | 3.2 | -18.5 | 8.8* | -6.5 | 6.9 | 4.7
CCOC(=O)[C@H](C)N1[C@H](C)[C@H](c2ccccc2)Oc2ccc(Cl)cc2S1(=O)=O | -1.9 | -19.1 | -0.3 | 9.6 | 8.8 | -3.7
Cn1c(=O)c([N+](=O)[O-])c(Cl)c2ccccc21 | -0.4 | -2.0 | -4.3 | 89.1* | 11.0 | -9.0
O=C(O)c1cc(-c2cccc3ccccc23)nc2ccccc12 | -0.6 | -21.1 | -0.8 | 7.1 | -0.3 | 1.6
O=C(COC(=O)c1ccc2c(c1)OCO2)Nc1ncc(Cl)cc1Cl | 1.2 | 21.0 | -1.9 | -3.7 | 9.4 | 3.0
CCNC(=O)c1cc2c(c(-c3cccc(-c4ccccc4F)c3)n1)[C@@H](CCO)N(C(=O)CC1CC1)C2 | 3.1 | 5.5 | nt | nt | nt | -6.5
COc1ccc(CCN2C(=O)C(Oc3ccccc3C)C2c2ccc3c(c2)OCO3)cc1 (configuration not stated) | 8.0 | 56.4* | -1.9 | 7.8 | 6.4 | 5.3
[O-][n+]1onc2c1CCc1c-2nn(-c2ccccc2Cl)[n+]1[O-] | 0.8 | -7.5 | 5.0 | -0.6 | 36.9* | -2.4
CCC(C)c1ccc(NC(=O)Nc2cccnc2)cc1 (configuration not stated) | 1.1 | 31.6 | -0.9 | 13.6 | 3.4 | -15.4
COc1ccc(CCNC(=O)c2ccco2)cc1OC | 5.4 | 16.0 | 1.2 | -3.4 | 24.0 | 2.7
OC1(c2ccc(Cl)cc2)CCN(Cc2cn[nH]c2-c2ccc(F)cc2)CC1 | 41.4* | -7.2 | 1.0 | 15.7 | 0.9 | 1.5
FC(F)Sc1ccc(NC(=S)NCC2CCCCC2)cc1 | 8.8 | 49.6* | 2.4 | 2.2 | 3.8 | -3.4
O=C(CN(c1ccc(Cl)cc1)S(=O)(=O)c1ccccc1)N1CCN(c2ccccc2)CC1 | 4.5 | -0.7 | 9.1* | 0.2 | 12.3 | 0.4
CC(C)(C)C(=O)c1c(N)[nH]c(C(=O)c2ccccc2)c1-c1ccc([N+](=O)[O-])cc1 | 0.4 | 4.1 | nt | nt | nt | nt
CCCc1ccc(C2=Nn3c(nnc3C(C)C)SC2)cc1 | nt | nt | -1.8 | 66.3* | 0.7 | -0.8
SMILES | TAAR1 agonist | TAAR1 antag | MC4R barr agon | B2AR ag | MC4R antag cAMP | HTR2A ag
COc1cc(NC(=O)CCc2c(C)noc2C)c(C(=O)O)cc1OC | 2.4 | 1.9 | 1.2 | nt | 3.9 | 5.9
C#CCOCCOCCOCCNc1nc(N2CCN(C(=O)CCCCCCCCCCNC(=O)[C@@H](CCSC)n3cc(CCO)nn3)CC2)nc(N2CCN(C(=O)CCCCCCCCCCNC(=O)[C@H]([C@@H](C)CC)n3cc(CCCCN=C(N)N)nn3)CC2)n1 | nt | nt | 1.7 | 78.0* | 40.8* | -5.7
CCO[C@H]1OC(C(=O)NCc2ccccc2)=C[C@@H](c2cn(C(C)=O)c3ccccc23)[C@@H]1CCCO | 44.6* | 17.7 | -2.1 | -2.4 | 9.7 | 0.8
COc1ccc(C(=O)COC(=O)c2cc(S(=O)(=O)N3CCCCC3)ccc2N2CCOCC2)c(OC)c1 | -0.6 | -12.2 | 1.4 | 3.3 | 5.5 | -0.3
N#CC1=C(c2ccccc2)/C(=C/c2ccccc2)OC1=O | 12.1 | 57.5* | 1.4 | 35.6 | 13.7 | -0.6
CCCCCCCCN1C(=O)[C@@H](CC(=O)NCC2CCCCC2)C[C@@]2(C(=O)OC)C1=C[C@H](C(C)(C)C)O[C@@H]2C | 3.8 | -28.2 | nt | nt | nt | nt
O=C(Nc1ccc(N2CCCC2)c(Cl)c1)c1cccc(-c2cc3ccccc3oc2=O)c1 | -1.4 | -11.2 | -1.8 | 61.2* | -1.5 | -0.7
COc1ccccc1NC(=O)CN1CC(=O)Nc2ccccc21 | 1.1 | -30.3 | -2.9 | -0.8 | 14.0 | 4.8
COc1ccc(OC)c(CN(CC(F)(F)F)S(=O)(=O)c2ccccc2Br)c1 | 1.3 | -1.4 | nt | nt | nt | nt
CCc1ccc(NC(=O)C2(c3ccccc3)CC2(Cl)Cl)cc1 (configuration not stated) | 54.5* | 47.1 | 2.5 | 15.1 | 3.9 | -3.5
Cc1ccc(-n2[nH]c(C)c(C=Nc3ccc4[nH]c(=O)[nH]c4c3)c2=O)cc1C | 6.2 | -4.3 | 16.4* | 7.5 | 6.8 | -1.6
CC(C)NC(=O)C1(C)CN(S(C)(=O)=O)CC(=O)N1Cc1ccc2c(c1)OCO2 (configuration not stated) | 2.4 | 4.2 | nt | nt | nt | -1.0
COc1ccc(-c2[nH][nH]c(=O)c2NC(=O)c2ccccn2)cc1 | 6.6 | -21.9 | nt | nt | nt | 3.0
CN(C)CCCN(C(=O)c1ccc2c(c1)CCCC2)c1nc2ccc(F)cc2s1 | 25.4 | 1.9 | 6.4 | 12.1 | -4.5 | -5.7
CSc1nncc(/C(C)=N\Nc2ccccc2C)n1 | 1.8 | 5.7 | 4.8 | 48.2* | -2.5 | 0.6
COc1ccc(S(=O)(=O)N2CCC[C@H]2C(=O)N2CCC[C@H]2C(=O)N[C@@H](C)c2ccccc2)cc1C | -1.4 | -14.7 | nt | nt | nt | -1.8
